How the values were obtained:
Adenosine A2 receptor [1] = molecular target: T1, Adenosine A2 receptor (Rattus norvegicus, UniProt P29276+P30543); assay: Inhibition of [3H]NECA binding to A2 adenosine receptor of PC12 cell membranes; conditions: pc-12
Adenosine receptor A1 = assay: Specific binding of [3H]CPX to the A1-adenosine receptor
[2] = system: Adenosine receptor A1 (Mesocricetus auratus); assay: Loss of specific binding of [3H]CPX to the A1-adenosine receptor of DDT1 MF-2 (DDT) cells at a concentration of 10 uM
[3] = molecular target: T2, Adenosine receptor A1 (Homo sapiens) (UniProt P30542); assay: Loss of [3H]CPX binding to A1 adenosine receptor of DDT1 MF-2 (DDT) cells at 0.1 uM
T2 sequence (whole entry): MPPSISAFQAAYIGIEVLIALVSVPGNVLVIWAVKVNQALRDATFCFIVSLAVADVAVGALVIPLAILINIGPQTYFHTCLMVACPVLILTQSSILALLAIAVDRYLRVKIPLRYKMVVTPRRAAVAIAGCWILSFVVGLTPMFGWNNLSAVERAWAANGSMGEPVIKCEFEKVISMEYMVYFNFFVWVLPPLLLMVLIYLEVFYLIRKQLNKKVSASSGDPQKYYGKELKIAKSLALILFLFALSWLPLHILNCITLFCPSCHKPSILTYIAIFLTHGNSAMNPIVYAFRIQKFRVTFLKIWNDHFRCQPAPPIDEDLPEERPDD
Method in brief: (§1)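 DDT1 MF-2 monolayers, 1 day preconfluent, were exposed to xanthine in HBSS for 2 h at 37 °C, then washed 5 times (3 min each) in ligand-free HBSS. Membranes in 50 mM Tris-HCl pH 7.4 with 5 mM MgCl2 were incubated 2 h at room temperature with 0.06–4 nM [3H]CPX; 10 μM N6-cyclopentyladenosine defined nonspecific binding. Triplicate; Scatchard Bmax versus control.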

[4] = system: Adenosine receptor A1 (Mesocricetus auratus); assay: Loss of specific binding of [3H]CPX to the A1-adenosine receptor of DDT1 MF-2 (DDT) cells at a concentration of 1 uM
Adenosine A2 receptor [5] = molecular target: T1, Adenosine A2 receptor; assay: Binding of [3H]NECA to A2 adenosine receptor (post-Xanthine); assay type: protein assay
[6] = molecular target: T3, Adenosine A2 receptor (Rattus norvegicus) (UniProt P29276+P30543); assay: Inhibition of [3H]NECA binding to A2 adenosine receptor of PC12 cell membranes at 50 uM; conditions: PC-12
Method in brief: (§2)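 PC12 monolayers, 1 day preconfluent, were exposed to xanthine in HBSS for 2 h at 37 °C, then washed 7 times (3 min each) in ligand-free HBSS. Membranes in Tris-Mg pH 7.4 were bound 2 h at room temperature with 1–10 nM [3H]NECA plus adenosine deaminase; 10 μM NECA defined nonspecific binding. Triplicate; Scatchard Bmax compared with control.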

Adenosine A2 receptor [7] = molecular target: T1, Adenosine A2 receptor; assay: Binding of [3H]NECA to A2 adenosine receptor of PC12 cell membranes; conditions: pc-12
Method in brief: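 PC12 cell membranes (0.1–0.2 mg protein) were incubated 2 h at room temperature in 50 mM Tris-HCl pH 7.4 with 5 mM MgCl2, 1 nM [3H]NECA, adenosine deaminase 2 units/mL, and 7–10 xanthine concentrations. Nonspecific binding was set with 10 μM NECA. Bound ligand was separated by filtration and counted by scintillation. Run in triplicate; IC50 from Hill plots.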

[8] = molecular target: T2, Adenosine receptor A1 (Homo sapiens); assay: Percentage loss of [3H]- CPX binding in cells pretreated with a xanthine derivative at 50 uM; method in brief: as §1
[9] = molecular target: T3, Adenosine A2 receptor (Rattus norvegicus); assay: Loss of [3H]NECA binding to A2 adenosine receptor at 50 uM; assay type: protein assay; method in brief: as §2
[10] = molecular target: T2, Adenosine receptor A1 (Homo sapiens); assay: Percent loss of [3H]CPX binding to A1 adenosine receptor of DDT1 MF-2 (DDT) cells 10 uM; method in brief: as §1
[11] = molecular target: T2, Adenosine receptor A1 (Homo sapiens); assay: Loss of [3H]CPX binding to A1 adenosine receptor of DDT1 MF-2 (DDT) cells at 0.01 uM; method in brief: as §1
[12] = molecular target: T2, Adenosine receptor A1 (Homo sapiens); assay: Loss of [3H]CPX binding to A1 adenosine receptor of DDT1 MF-2 (DDT) cells at 0.05 uM; method in brief: as §1
[13] = system: Adenosine receptor A1 (Mesocricetus auratus); assay: Loss of [3H]CPX binding to A1 adenosine receptor of DDT1 MF-2 (DDT) cells at 10 uM

Q: With `CCCn1c(=O)n(CCCOC(=O)c2ccc(S(=O)(=O)F)cc2)c(=O)c2[nH]c(C3CCCC3)nc21` as the compound, how does the IC50 (Adenosine A2 receptor [1]) read?
A: > 100000 nM

Q: How did the Kd (Adenosine receptor A1) turn out when `O=C(OCCCn1c(=O)c2[nH]c(C3CCCC3)nc2n(CCCOC(=O)c2ccc(S(=O)(=O)F)cc2)c1=O)c1ccc(S(=O)(=O)F)cc1` was run?
A: 0.82 nM

Q: For `CCCn1c(=O)c2nc(CNC(=O)CBr)[nH]c2n(CCC)c1=O`, which Loss [2] is on record?
A: 17%

Q: With `CCCn1c(=O)c2[nH]c(NC(=O)c3cccc(S(=O)(=O)F)c3)nc2n(CCC)c1=O` as the compound, how does the Kd (Adenosine receptor A1) read?
A: 0.79 nM

Q: How did the Loss [2] turn out when `CCCn1c(=O)c2nc(-c3ccc(Cl)c([N+](=O)[O-])c3)[nH]c2n(CCC)c1=O` was run?
A: 0%

Q: Which results are given for `CCCn1c(=O)c2nc(CNC(=O)c3ccc(S(=O)(=O)F)cc3)[nH]c2n(CCC)c1=O`?
A: Loss [2]: 85%; Loss [3]: 25%; Loss [4]: 72%; Kd (Adenosine A2 receptor [5]): 51 nM; Loss [6]: 0%; IC50 (Adenosine A2 receptor [7]): 49000 nM

Q: Which Loss [2] does the source give for `CCCn1c(=O)c2nc(CCNC(=O)c3ccc(S(=O)(=O)F)cc3)[nH]c2n(CCC)c1=O` here?
A: 72%

Q: And the Kd (Adenosine receptor A1)?
A: 0.74 nM

Q: With `CCCn1c(=O)c2nc(NC(=O)c3cccc(S(=O)(=O)F)c3)[nH]c2n(CCC)c1=O` as the compound, how does the Loss [2] read?
A: 54%

Q: `CCCn1c(=O)c2nc(C3CCC(OC(=O)c4ccc(S(=O)(=O)F)cc4)C3)[nH]c2n(CCC)c1=O` (centres undefined) was tested. Which Loss [4] did it give?
A: 16%

Q: `CCCn1c(=O)c2nc(C3CCCC3)[nH]c2n(CC(C)OC(=O)CBr)c1=O` (centres undefined) was tested. Which Loss [4] did it give?
A: 0%

Q: Which Loss [2] does the source give for `CCCn1c(=O)c2nc(NC(=O)c3ccc(S(=O)(=O)F)cc3)[nH]c2n(CCC)c1=O` here?
A: 88%

Q: What about the Kd (Adenosine receptor A1) of the same compound?
A: 1.1 nM

Q: For `CCCn1c(=O)c2[nH]c(C3CCCC3)nc2n(CC(C)OC(=O)CBr)c1=O` (centres undefined), which Kd (Adenosine receptor A1) is on record?
A: 1.1 nM

Q: For `CCCn1c(=O)c2nc(CCCNC(=O)c3cccc(S(=O)(=O)F)c3)[nH]c2n(CCC)c1=O`, which Loss [2] is on record?
A: 30%

Q: With `CCCn1c(=O)c2nc(CCCCCN3C(=O)C=CC3=O)[nH]c2n(CCC)c1=O` as the compound, how does the Loss [2] read?
A: 16%

Q: How did the IC50 (Adenosine A2 receptor [1]) turn out when `CCCn1c(=O)c2nc(CNC(=O)c3cccc(S(=O)(=O)F)c3)[nH]c2n(CCC)c1=O` was run?
A: 45000 nM

Q: And the Kd (Adenosine A2 receptor [5])?
A: 40 nM

Q: What about the Loss [8] of the same compound?
A: 58%

Q: And the Loss [9]?
A: 0%

Q: What about the Loss [10] of the same compound?
A: 38%

Q: Which Kd (Adenosine receptor A1) does the source give for `CCCn1c(=O)c2[nH]c(CCCNC(=O)c3cccc(S(=O)(=O)F)c3)nc2n(CCC)c1=O` here?
A: 0.86 nM

Q: With `CCCn1c(=O)c2nc(CCNC(=O)CBr)[nH]c2n(CCC)c1=O` as the compound, how does the Loss [2] read?
A: 28%

Q: With `CCCn1c(=O)c2nc(CCCCCNC(=O)CBr)[nH]c2n(CCC)c1=O` as the compound, how does the Loss [2] read?
A: 7%

Q: How did the Loss [4] turn out when `CCCn1c(=O)c2nc(C3CCCC3)[nH]c2n(CCCOC(=O)c2cccc(S(=O)(=O)F)c2)c1=O` was run?
A: 11%

Q: What does the source list for `CCCn1c(=O)c2nc(C3CCCC3)[nH]c2n(CCCOC(=O)c2ccc(S(=O)(=O)F)cc2)c1=O`?
A: IC50 (Adenosine A2 receptor [1]): 9000 nM; Kd (Adenosine A2 receptor [5]): 53 nM; Loss [11]: 60%; Loss [12]: 74%

Q: `O=C(OCCCn1c(=O)c2nc(C3CCCC3)[nH]c2n(CCCOC(=O)c2ccc(S(=O)(=O)F)cc2)c1=O)c1ccc(S(=O)(=O)F)cc1` was tested. Which Loss [2] did it give?
A: 50%

Q: What does the source list for `CCCn1c(=O)c2nc(CCCNC(=O)c3ccc(S(=O)(=O)F)cc3)[nH]c2n(CCC)c1=O`?
A: IC50 (Adenosine A2 receptor [1]): 26000 nM; Kd (Adenosine A2 receptor [5]): 43 nM; Loss [9]: 0%

Q: For `CCCn1c(=O)c2nc(CNC(=O)c3ccccc3)[nH]c2n(CCC)c1=O`, which Loss [13] is on record?
A: 0%

Reference: ChEMBL document CHEMBL1127726, “Substituted 1,3-dipropylxanthines as irreversible antagonists of A1 adenosine receptors” (J Med Chem, 1994)
